{
  "source": "ChEMBL document CHEMBL4706521",
  "about": "“Synthesis of indole inhibitors of silent information regulator 1 (SIRT1), and their evaluation as cytotoxic agents” (Eur J Med Chem, 2020)",
  "key": {"[1]": {"test_system": "HepG2", "test": "Cytotoxicity against human HepG2 cells assessed as cell viability measured after 48 hrs by MTT assay", "type": "functional, cell-based", "settings": "HepG2, 48 h"}, "[2]": {"biological_target": "T1, NAD-dependent protein deacetylase sirtuin-1 (Homo sapiens, UniProt Q96EB6)", "T1 sequence (Q96EB6 whole entry)": "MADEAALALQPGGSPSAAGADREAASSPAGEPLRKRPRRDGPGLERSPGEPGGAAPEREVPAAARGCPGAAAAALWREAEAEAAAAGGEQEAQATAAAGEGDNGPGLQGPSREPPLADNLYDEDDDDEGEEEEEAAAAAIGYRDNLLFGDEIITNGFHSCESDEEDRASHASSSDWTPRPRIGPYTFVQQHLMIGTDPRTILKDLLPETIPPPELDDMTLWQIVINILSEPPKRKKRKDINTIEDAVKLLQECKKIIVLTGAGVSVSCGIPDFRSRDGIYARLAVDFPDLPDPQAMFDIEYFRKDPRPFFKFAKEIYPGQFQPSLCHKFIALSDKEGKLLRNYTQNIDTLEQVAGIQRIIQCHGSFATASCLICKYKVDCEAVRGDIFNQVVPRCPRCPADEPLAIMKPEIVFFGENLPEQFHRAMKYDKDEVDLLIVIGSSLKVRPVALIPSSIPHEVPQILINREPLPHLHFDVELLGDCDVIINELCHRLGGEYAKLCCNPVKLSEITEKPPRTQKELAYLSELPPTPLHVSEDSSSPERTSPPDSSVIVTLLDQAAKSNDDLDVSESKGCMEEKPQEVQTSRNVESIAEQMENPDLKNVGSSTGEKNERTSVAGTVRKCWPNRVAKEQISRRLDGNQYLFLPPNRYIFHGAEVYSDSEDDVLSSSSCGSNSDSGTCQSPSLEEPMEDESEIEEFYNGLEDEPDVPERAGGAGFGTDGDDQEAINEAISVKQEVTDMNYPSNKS", "test": "Inhibition of recombinant human SIRT1 (193 to 741 residues) expressed in Escherichia coli expression system using RHKK(Ac)W-NH2 as substrate measured after 2 hrs by HPLC method"}, "[3]": {"test_system": "HUVEC", "test": "Cytotoxicity against human HUVEC cells assessed as cell viability measured after 48 hrs by MTT assay", "type": "cell-based", "in_short": "(§1)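 Cells were seeded at 5×10^4 cells/mL and allowed to adhere for 24 h. Compounds in DMSO were tested at final 0.01, 0.1, 1, 10 and 100 μM for 48 h. MTT was then added, followed by isopropanol-HCl. OD was read at 570/630 nm, and IC50 was calculated from OD.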"}, "[4]": {"test_system": "HCT-116", "test": "Cytotoxicity against human HCT-116 cells assessed as cell viability measured after 48 hrs by MTT assay", "type": "functional, cell-based", "settings": "HCT-116, 48 h"}, "[5]": {"test_system": "A549", "test": "Cytotoxicity against human A549 cells assessed as cell viability measured after 48 hrs by MTT assay", "type": "functional, cell-based", "settings": "A549, 48 h", "in_short": "as §1"}, "[6]": {"test_system": "HT-29", "test": "Cytotoxicity against human HT-29 cells assessed as cell viability measured after 48 hrs by MTT assay", "type": "functional, cell-based", "settings": "HT-29, 48 h", "in_short": "as §1"}, "[7]": {"test_system": "NCI-H460", "test": "Cytotoxicity against human NCI-H460 cells assessed as cell viability measured after 48 hrs by MTT assay", "type": "functional, cell-based", "settings": "NCI-H460, 48 h"}, "[8]": {"test_system": "HEK-293T", "test": "Cytotoxicity against human HEK293T cells assessed as cell viability measured after 48 hrs by MTT assay", "type": "cell-based"}, "[9]": {"test_system": "K562", "test": "Cytotoxicity against human K562 cells assessed as cell viability measured after 48 hrs by MTT assay", "type": "functional, cell-based", "settings": "K562, 48 h", "in_short": "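Cells were seeded at 5×10^4 cells/mL and kept in suspension 2 h before dosing. Compounds were added from DMSO at final 0.01–100 μM (tenfold series) for 48 h. MTT was applied, then isopropanol-HCl, with OD read at 490 and 630 nm. IC50 was obtained from OD.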"}, "[10]": {"test_system": "MCF7", "test": "Cytotoxicity against human MCF7 cells assessed as cell viability measured after 48 hrs by MTT assay", "type": "functional, cell-based", "settings": "MCF7, 48 h"}, "[11]": {"biological_target": "T2, NAD-dependent protein deacetylase sirtuin-2 (Homo sapiens) (UniProt Q8IXJ6)", "T2 sequence (whole entry)": "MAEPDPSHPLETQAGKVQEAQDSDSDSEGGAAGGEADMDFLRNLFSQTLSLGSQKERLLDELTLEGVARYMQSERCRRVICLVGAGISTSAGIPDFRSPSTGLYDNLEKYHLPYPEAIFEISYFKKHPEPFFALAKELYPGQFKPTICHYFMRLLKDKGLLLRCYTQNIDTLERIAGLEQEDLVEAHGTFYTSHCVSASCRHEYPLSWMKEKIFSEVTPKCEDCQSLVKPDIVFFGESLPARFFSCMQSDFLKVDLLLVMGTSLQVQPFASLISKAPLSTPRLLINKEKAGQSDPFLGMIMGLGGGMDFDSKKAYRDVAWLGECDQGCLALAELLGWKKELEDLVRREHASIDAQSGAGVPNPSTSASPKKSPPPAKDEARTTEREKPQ", "test": "Inhibition of recombinant human SIRT2 expressed in baculovirus infected SF9 cells expression system using RHKK(Ac)W-NH2 as substrate at 10 uM measured after 20 mins by HPLC method", "in_short": "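SIRT2 at about 100 nM (nominal) started the reaction, without preincubation, in kit buffer pH 8.0 with 2 mM NAD+ and 250 μM RHKK(Ac)W-NH2. Final DMSO was 1%. Reactions ran 20 min at 37 °C, keeping conversion at 2–8%, and were stopped with TFA. Substrate and product were separated by C18 HPLC (10–50% B gradient) and detected at 220 nm. Peak areas gave % conversion. Results were reported as IC50 (95% CI) or % inhibition (SD), from at least duplicates.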"}, "[12]": {"biological_target": "T3, NAD-dependent protein deacetylase sirtuin-2 (Homo sapiens, UniProt Q8IXJ6)", "T3 sequence (Q8IXJ6 whole entry)": "T2 sequence (whole entry)", "test": "Inhibition of recombinant human SIRT2 expressed in baculovirus infected SF9 cells expression system using RHKK(Ac)W-NH2 as substrate measured after 20 mins by HPLC method"}},
  "note": "pIC50: −log10 of the molar value.",
  "data": [
    {"smiles": "NC(=O)Cc1[nH]c2ccc(Cl)cc2c1CC(N)=O", "values": [
      {"measurement": "pIC50", "setting": "[1]", "result": "< 4.00"},
      {"measurement": "pIC50", "setting": "[2]", "result": "< 4.00"},
      {"measurement": "pIC50", "setting": "[3]", "result": "< 4.00"},
      {"measurement": "pIC50", "setting": "[4]", "result": "< 4.00"},
      {"measurement": "pIC50", "setting": "[5]", "result": "< 4.00"},
      {"measurement": "pIC50", "setting": "[6]", "result": "< 4.00"},
      {"measurement": "pIC50", "setting": "[7]", "result": "< 4.00"},
      {"measurement": "pIC50", "setting": "[8]", "result": "< 4.00"},
      {"measurement": "pIC50", "setting": "[9]", "result": "< 4.00"},
      {"measurement": "pIC50", "setting": "[10]", "result": "< 4.00"}
    ]},
    {"smiles": "CC[C@@]1(O)C(=O)OCc2c1cc1n(c2=O)Cc2cc3ccccc3nc2-1", "note": "[CAMPTOTHECIN]", "values": [
      {"measurement": "pIC50", "setting": "[1]", "result": 7.40},
      {"measurement": "pIC50", "setting": "[3]", "result": "> 8.00"},
      {"measurement": "pIC50", "setting": "[4]", "result": 7.30},
      {"measurement": "pIC50", "setting": "[5]", "result": 5.81},
      {"measurement": "pIC50", "setting": "[6]", "result": "< 4.00"},
      {"measurement": "pIC50", "setting": "[7]", "result": 6.92},
      {"measurement": "pIC50", "setting": "[8]", "result": 5.25},
      {"measurement": "pIC50", "setting": "[9]", "result": 6.49},
      {"measurement": "pIC50", "setting": "[10]", "result": 5.78}
    ]},
    {"smiles": "NC(=O)Cc1cc2cc(Cl)ccc2[nH]1", "values": [
      {"measurement": "pIC50", "setting": "[1]", "result": "< 4.00"},
      {"measurement": "pIC50", "setting": "[2]", "result": 4.05},
      {"measurement": "pIC50", "setting": "[3]", "result": "< 4.00"},
      {"measurement": "pIC50", "setting": "[4]", "result": "< 4.00"},
      {"measurement": "pIC50", "setting": "[5]", "result": "< 4.00"},
      {"measurement": "inhibition", "setting": "[11]", "result": 1.7, "unit": "%"},
      {"measurement": "pIC50", "setting": "[6]", "result": "< 4.00"},
      {"measurement": "pIC50", "setting": "[7]", "result": "< 4.00"},
      {"measurement": "pIC50", "setting": "[8]", "result": "< 4.00"},
      {"measurement": "pIC50", "setting": "[9]", "result": "< 4.00"},
      {"measurement": "pIC50", "setting": "[10]", "result": "< 4.00"}
    ]},
    {"smiles": "NC(=O)Cc1[nH]c2ccc(Cl)cc2c1Cc1ccccc1", "values": [
      {"measurement": "pIC50", "setting": "[12]", "result": 6.03}
    ]},
    {"smiles": "NC(=O)C1CCCc2c1[nH]c1ccc(Cl)cc21", "note": "(configuration not stated)", "values": [
      {"measurement": "pIC50", "setting": "[1]", "result": 4.36},
      {"measurement": "pIC50", "setting": "[3]", "result": 4.82},
      {"measurement": "pIC50", "setting": "[4]", "result": 4.43},
      {"measurement": "pIC50", "setting": "[5]", "result": 4.54},
      {"measurement": "inhibition", "setting": "[11]", "result": 84, "unit": "%"},
      {"measurement": "pIC50", "setting": "[6]", "result": "< 4.00"},
      {"measurement": "pIC50", "setting": "[7]", "result": 4.32},
      {"measurement": "pIC50", "setting": "[8]", "result": 4.29},
      {"measurement": "pIC50", "setting": "[9]", "result": 4.22},
      {"measurement": "pIC50", "setting": "[10]", "result": 4.43}
    ]},
    {"smiles": "CCc1c(CC(N)=O)[nH]c2ccc(Cl)cc12", "values": [
      {"measurement": "pIC50", "setting": "[1]", "result": "< 4.00"},
      {"measurement": "pIC50", "setting": "[2]", "result": 4.85},
      {"measurement": "pIC50", "setting": "[3]", "result": 4.24},
      {"measurement": "pIC50", "setting": "[4]", "result": 4.28},
      {"measurement": "pIC50", "setting": "[5]", "result": "< 4.00"},
      {"measurement": "inhibition", "setting": "[11]", "result": -5.5, "unit": "%"},
      {"measurement": "pIC50", "setting": "[6]", "result": "< 4.00"},
      {"measurement": "pIC50", "setting": "[7]", "result": 4.15},
      {"measurement": "pIC50", "setting": "[8]", "result": 4.11},
      {"measurement": "pIC50", "setting": "[9]", "result": 4.06},
      {"measurement": "pIC50", "setting": "[10]", "result": "< 4.00"}
    ]}
  ]
}
